According to the M2OR odorant receptor database:

What was measured:
Conditions in all cases: stereoisomer not certain
UniProt Q8VG27 = biological target: T1, UniProt Q8VG27
T1 sequence (whole entry): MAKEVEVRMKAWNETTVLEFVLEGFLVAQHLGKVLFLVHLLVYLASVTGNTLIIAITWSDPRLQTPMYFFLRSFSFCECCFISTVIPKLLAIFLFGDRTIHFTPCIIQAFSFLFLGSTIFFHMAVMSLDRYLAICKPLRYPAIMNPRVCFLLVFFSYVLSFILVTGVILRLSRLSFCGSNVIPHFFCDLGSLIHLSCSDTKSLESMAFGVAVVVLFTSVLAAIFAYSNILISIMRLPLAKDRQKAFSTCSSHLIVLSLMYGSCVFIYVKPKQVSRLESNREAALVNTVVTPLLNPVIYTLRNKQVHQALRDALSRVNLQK
Procedure, shortened: (§1)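 Assay methods differ from source to source, frequently being transient luciferase assays in mammalian cell lines. For each receptor–molecule pair, the label responsive (active) applies when the original authors judged the measured signal statistically different from baseline, and non-responsive (inactive) applies otherwise.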

UniProt Q8VG28 = biological target: UniProt Q8VG28
Procedure, shortened: as §1

UniProt Q8VG53 = biological target: T2, UniProt Q8VG53
T2 sequence (whole entry): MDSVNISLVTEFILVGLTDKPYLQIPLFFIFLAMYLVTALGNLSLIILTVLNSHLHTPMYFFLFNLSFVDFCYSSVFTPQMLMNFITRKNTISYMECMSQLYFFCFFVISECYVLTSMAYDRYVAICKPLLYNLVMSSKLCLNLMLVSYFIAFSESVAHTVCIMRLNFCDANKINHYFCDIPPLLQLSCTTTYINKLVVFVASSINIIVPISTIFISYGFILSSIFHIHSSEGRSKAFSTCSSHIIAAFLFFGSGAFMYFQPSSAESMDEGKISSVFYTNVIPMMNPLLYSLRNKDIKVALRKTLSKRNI
Procedure, shortened: as §1

UniProt Q8VG64 = biological target: T3, UniProt Q8VG64
T3 sequence (whole entry): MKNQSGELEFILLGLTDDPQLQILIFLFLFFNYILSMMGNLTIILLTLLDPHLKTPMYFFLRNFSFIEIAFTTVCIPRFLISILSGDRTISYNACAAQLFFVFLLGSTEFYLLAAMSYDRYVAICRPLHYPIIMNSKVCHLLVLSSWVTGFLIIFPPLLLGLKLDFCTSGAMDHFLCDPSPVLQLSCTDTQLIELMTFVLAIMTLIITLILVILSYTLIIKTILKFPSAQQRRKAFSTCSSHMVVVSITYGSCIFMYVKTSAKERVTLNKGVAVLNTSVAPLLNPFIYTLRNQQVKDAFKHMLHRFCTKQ
Procedure, shortened: as §1

UniProt Q8VGB9 = biological target: T4, UniProt Q8VGB9
T4 sequence (whole entry): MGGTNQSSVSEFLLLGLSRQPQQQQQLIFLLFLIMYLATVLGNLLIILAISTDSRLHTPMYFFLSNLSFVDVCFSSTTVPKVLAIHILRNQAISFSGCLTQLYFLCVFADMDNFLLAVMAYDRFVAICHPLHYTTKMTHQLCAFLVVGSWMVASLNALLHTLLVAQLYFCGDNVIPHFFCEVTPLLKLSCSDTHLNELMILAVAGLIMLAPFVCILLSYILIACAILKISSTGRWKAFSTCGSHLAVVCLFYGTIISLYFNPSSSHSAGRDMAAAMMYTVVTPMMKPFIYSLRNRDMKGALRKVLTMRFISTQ
Procedure, shortened: as §1

UniProt Q8VGC6 = biological target: T5, UniProt Q8VGC6
T5 sequence (whole entry): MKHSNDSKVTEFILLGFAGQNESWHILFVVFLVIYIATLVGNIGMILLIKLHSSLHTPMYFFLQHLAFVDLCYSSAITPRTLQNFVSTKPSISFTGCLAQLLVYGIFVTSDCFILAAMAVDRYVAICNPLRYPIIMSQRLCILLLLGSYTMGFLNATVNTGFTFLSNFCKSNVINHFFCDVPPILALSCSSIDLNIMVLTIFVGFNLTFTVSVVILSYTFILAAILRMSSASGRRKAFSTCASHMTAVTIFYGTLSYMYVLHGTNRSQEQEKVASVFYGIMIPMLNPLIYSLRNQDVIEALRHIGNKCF
Procedure, shortened: as §1

UniProt Q8VGJ3 = biological target: T6, UniProt Q8VGJ3
T6 sequence (whole entry): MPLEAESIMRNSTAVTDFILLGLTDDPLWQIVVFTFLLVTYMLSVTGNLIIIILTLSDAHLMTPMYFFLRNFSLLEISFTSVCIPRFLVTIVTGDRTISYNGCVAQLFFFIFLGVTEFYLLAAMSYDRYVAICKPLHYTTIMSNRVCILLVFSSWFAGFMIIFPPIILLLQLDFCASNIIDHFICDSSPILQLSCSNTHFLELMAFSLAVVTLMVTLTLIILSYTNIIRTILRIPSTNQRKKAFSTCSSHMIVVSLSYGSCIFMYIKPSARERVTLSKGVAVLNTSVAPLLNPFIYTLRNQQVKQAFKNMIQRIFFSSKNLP
Procedure, shortened: as §1

UniProt Q8VGL0 = biological target: T7, UniProt Q8VGL0
T7 sequence (whole entry): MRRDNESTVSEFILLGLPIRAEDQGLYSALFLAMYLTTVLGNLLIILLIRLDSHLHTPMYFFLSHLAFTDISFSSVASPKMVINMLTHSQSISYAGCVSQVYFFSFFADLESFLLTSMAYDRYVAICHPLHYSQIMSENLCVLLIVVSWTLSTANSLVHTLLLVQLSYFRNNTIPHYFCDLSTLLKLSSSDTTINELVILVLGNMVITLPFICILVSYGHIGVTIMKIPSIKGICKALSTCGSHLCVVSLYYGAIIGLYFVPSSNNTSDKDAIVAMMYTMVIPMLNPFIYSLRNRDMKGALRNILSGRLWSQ
Procedure, shortened: as §1

UniProt Q8VG49 = biological target: T8, UniProt Q8VG49
T8 sequence (whole entry): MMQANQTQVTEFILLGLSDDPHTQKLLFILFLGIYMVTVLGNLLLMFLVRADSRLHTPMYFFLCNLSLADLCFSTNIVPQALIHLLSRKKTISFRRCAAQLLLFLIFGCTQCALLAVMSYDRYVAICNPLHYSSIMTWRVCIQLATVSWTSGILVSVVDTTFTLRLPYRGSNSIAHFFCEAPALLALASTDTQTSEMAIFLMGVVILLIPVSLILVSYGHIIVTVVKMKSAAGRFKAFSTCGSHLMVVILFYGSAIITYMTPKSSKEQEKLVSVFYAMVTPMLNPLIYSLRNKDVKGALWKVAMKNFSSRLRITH
Procedure, shortened: as §1

UniProt Q8VG77 = biological target: T9, UniProt Q8VG77
T9 sequence (whole entry): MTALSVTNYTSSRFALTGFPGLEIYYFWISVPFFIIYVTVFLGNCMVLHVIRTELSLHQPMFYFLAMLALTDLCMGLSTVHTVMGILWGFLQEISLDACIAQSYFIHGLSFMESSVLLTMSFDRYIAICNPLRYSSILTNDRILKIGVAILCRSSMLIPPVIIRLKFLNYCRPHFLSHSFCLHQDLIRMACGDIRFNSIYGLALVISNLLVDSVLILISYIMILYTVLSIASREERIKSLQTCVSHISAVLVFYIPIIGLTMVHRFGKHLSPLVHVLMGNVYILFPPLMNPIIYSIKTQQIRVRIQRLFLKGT
Procedure, shortened: as §1

UniProt Q8VG96 = biological target: T10, UniProt Q8VG96
T10 sequence (whole entry): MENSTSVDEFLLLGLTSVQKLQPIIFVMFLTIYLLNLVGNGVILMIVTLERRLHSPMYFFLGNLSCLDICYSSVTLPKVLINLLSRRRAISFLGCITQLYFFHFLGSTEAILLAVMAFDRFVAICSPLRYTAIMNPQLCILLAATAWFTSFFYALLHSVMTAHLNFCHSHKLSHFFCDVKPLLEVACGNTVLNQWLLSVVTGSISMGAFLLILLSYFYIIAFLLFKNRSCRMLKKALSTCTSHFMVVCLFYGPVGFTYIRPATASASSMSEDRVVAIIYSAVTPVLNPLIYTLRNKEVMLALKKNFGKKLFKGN
Procedure, shortened: as §1

UniProt Q8VGD7 = biological target: T11, UniProt Q8VGD7
T11 sequence (whole entry): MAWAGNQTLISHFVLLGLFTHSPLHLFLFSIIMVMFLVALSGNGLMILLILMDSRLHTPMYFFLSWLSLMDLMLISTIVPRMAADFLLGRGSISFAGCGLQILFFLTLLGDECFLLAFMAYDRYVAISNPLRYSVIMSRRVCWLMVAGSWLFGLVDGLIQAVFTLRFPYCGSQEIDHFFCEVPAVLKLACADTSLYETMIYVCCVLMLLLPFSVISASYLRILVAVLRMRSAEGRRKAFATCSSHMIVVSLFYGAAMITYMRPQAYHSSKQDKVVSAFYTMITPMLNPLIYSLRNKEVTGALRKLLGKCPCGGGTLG
Procedure, shortened: as §1

UniProt Q8VGH1 = biological target: T12, UniProt Q8VGH1
T12 sequence (whole entry): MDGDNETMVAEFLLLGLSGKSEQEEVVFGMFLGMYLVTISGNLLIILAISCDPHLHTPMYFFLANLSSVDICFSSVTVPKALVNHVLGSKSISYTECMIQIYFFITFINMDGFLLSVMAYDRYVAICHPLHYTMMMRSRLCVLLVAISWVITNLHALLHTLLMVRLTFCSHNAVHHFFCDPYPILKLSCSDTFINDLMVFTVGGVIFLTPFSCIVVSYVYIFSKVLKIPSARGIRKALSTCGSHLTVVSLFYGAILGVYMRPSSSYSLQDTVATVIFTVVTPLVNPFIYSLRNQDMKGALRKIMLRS
Procedure, shortened: as §1

UniProt Q8VGJ1 = biological target: T13, UniProt Q8VGJ1
T13 sequence (whole entry): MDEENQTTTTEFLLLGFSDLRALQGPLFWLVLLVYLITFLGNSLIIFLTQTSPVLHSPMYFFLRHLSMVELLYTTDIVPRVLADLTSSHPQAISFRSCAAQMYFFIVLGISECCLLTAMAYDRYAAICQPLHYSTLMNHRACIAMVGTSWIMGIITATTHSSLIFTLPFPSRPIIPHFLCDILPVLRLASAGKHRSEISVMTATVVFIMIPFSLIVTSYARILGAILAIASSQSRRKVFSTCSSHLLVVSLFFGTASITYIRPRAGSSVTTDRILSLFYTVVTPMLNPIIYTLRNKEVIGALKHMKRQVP
Procedure, shortened: as §1

UniProt Q8VGJ5 = biological target: T14, UniProt Q8VGJ5
T14 sequence (whole entry): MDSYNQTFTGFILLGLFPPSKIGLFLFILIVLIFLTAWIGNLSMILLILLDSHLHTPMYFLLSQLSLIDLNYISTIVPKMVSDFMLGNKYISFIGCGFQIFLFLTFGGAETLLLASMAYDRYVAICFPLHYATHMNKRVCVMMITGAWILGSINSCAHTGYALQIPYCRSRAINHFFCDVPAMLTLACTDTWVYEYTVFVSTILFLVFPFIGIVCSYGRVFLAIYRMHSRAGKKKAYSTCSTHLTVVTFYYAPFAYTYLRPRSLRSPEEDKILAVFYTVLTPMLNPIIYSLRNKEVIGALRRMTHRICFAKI
Procedure, shortened: as §1

UniProt Q8VGL7 = biological target: T15, UniProt Q8VGL7
T15 sequence (whole entry): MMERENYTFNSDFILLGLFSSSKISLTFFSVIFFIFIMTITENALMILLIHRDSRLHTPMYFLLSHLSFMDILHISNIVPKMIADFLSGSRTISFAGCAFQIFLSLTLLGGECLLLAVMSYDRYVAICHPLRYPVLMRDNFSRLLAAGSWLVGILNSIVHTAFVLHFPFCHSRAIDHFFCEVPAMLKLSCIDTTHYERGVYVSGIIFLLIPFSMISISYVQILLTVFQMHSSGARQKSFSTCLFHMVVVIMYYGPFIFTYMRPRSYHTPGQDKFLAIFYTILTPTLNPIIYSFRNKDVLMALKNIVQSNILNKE
Procedure, shortened: as §1

UniProt Q8VG28, sequence (Q8VG28 as listed by the source): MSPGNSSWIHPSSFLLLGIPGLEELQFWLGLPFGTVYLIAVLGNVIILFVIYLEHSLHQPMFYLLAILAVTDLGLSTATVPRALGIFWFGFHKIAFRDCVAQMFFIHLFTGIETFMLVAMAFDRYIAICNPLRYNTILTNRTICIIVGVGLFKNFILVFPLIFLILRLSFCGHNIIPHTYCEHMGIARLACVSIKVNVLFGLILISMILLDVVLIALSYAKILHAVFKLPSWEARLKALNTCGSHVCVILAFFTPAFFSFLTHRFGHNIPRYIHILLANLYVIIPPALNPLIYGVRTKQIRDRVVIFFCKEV

Structure (SMILES)	odorant receptor agonist call (UniProt Q8VG27)	odorant receptor agonist call (UniProt Q8VG28)	odorant receptor agonist call (UniProt Q8VG53)	odorant receptor agonist call (UniProt Q8VG64)	odorant receptor agonist call (UniProt Q8VGB9)	odorant receptor agonist call (UniProt Q8VGC6)	odorant receptor agonist call (UniProt Q8VGJ3)	odorant receptor agonist call (UniProt Q8VGL0)	odorant receptor agonist call (UniProt Q8VG49)	odorant receptor agonist call (UniProt Q8VG77)	odorant receptor agonist call (UniProt Q8VG96)	odorant receptor agonist call (UniProt Q8VGD7)	odorant receptor agonist call (UniProt Q8VGH1)	odorant receptor agonist call (UniProt Q8VGJ1)	odorant receptor agonist call (UniProt Q8VGJ5)	odorant receptor agonist call (UniProt Q8VGL7)
O=C(O)CCCCCBr	inactive	inactive	inactive	inactive	inactive	inactive	inactive	inactive	–	–	–	–	–	–	–	–
CCCCCCCC(C)=O	inactive	–	inactive	inactive	inactive	active	inactive	inactive	inactive	inactive	inactive	inactive	inactive	inactive	inactive	inactive
CCCCCC=O	inactive	–	inactive	inactive	inactive	inactive	inactive	inactive	inactive	active	inactive	inactive	inactive	inactive	inactive	inactive
CCCC(=O)C(C)=O	inactive	–	inactive	inactive	inactive	inactive	inactive	inactive	inactive	inactive	inactive	inactive	inactive	inactive	inactive	inactive
CCCCCCCCO	inactive	inactive	inactive	inactive	inactive	active	inactive	inactive	inactive	inactive	inactive	inactive	inactive	inactive	inactive	inactive
